# According to ChEMBL document CHEMBL1144440, “A-ring-substituted estrogen-3-O-sulfamates: potent multitargeted anticancer agents” (J Med Chem, 2005):
# What was measured:
# [1] = system: UACC-62; assay: Concentration required to inhibit the growth of UACC-62 human melanoma cells by 50%; format: functional
# Summary of the method: (§1)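 NCI 55 human cancer cell line panel screen; GI50 is the concentration giving 50% growth inhibition; compounds tested over 10^-4 to 10^-8 M.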
# [2] = system: MDA-MB-435; assay: Concentration required to inhibit the growth of MDA-MB-435 human breast cancer cells by 50%; format: functional; summary of the method: as §1
# [3] = system: SN12C; assay: Concentration required to inhibit the growth of SN12C human renal cancer cells by 50%; format: functional; summary of the method: as §1
# [4] = Mean graph midpoint (MGM) against a panel of human tumor cell lines; format: functional
# Summary of the method: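 NCI 55 cell line panel; mean graph midpoint is the mean concentration giving 50% growth inhibition across all cell lines successfully evaluated; tested range 10^-4 to 10^-8 M, so 0.01 µM is the […] possible value.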
# [5] = system: DU-145; assay: Concentration required to inhibit the growth of DU-145 human prostate cancer cells by 50%; format: functional; summary of the method: as §1
# [6] = system: SF-539; assay: Concentration required to inhibit the growth of SF-539 human CNS cancer cells by 50%; format: functional; summary of the method: as §1
# [7] = Concentration required to inhibit the growth of HOP-6 human lung cancer cells by 50%; format: functional; conditions: Cancer cell lines; summary of the method: as §1
# [8] = system: HCT-116; assay: Concentration required to inhibit the growth of HCT116 human colon cancer cells by 50%; format: functional; summary of the method: as §1
# [9] = system: OVCAR-3; assay: Concentration required to inhibit the growth of OVCAR-3 human ovarian cancer cells by 50%; format: functional; summary of the method: as §1
# [10] = system: MCF7; assay: Inhibition of the growth of human breast cancer MCF-7 cells done for 96 hr at 37 degree C with compound; conditions: MCF7, 96 h
# [11] = system: Mus musculus; assay: Reduction of tumor growth in female mice transplanted with xenografts derived from MDA-MB-435 (ER-) human breast cancer cells after 28 days of treatment at 20 mg/kg oral dose; format: functional, organism-based; set-up: dose 20 mg/kg, route oral; conditions: MDA-MB-435, 672 h
# Summary of the method: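 Oral daily dosing for 28 days. Drug was dissolved in minimal THF, then diluted with propylene glycol. Vehicle controls received THF/propylene glycol. Groups were 12 female mice bearing MDA-MB-435 xenografts, with dosing started at 100-200 mm³. Tumour length and width were measured weekly, volume = l × w²/2, and monitoring continued 28 days after dosing. Growth was compared with controls by Student's t test.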
# [12] = target: T1, Steryl-sulfatase (Homo sapiens, UniProt P08842); assay: Inhibitory concentration against steroid sulfatase in placental microsomes; set-up: species or system Placenta
# T1 sequence (P08842 whole entry): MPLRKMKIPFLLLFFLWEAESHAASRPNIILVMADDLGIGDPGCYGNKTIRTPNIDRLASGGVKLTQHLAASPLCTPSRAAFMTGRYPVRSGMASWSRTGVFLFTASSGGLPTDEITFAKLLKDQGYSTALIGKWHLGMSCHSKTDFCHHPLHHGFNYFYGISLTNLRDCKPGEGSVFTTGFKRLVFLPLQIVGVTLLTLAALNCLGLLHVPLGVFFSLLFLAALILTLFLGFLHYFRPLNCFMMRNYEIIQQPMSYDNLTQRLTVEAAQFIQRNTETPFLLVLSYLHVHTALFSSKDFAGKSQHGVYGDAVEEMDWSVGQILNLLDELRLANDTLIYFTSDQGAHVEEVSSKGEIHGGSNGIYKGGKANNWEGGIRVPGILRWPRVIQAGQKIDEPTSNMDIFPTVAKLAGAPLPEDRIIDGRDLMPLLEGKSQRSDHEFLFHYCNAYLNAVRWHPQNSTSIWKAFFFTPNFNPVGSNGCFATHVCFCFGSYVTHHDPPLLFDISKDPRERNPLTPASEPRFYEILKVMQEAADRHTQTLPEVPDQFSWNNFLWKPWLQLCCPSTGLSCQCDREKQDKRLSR
Structure (SMILES),GI50 [2] [nM],GI50 [3] [nM],MGM [4] [µM],GI50 [5] [nM],GI50 [6] [nM],GI50 [7] [nM],GI50 [8] [nM],GI50 [9] [nM],GI50 [10] [nM],further results
CCSc1cc2c(cc1OS(N)(=O)=O)CC[C@@H]1[C@@H]2CC[C@]2(C)C(=O)CC[C@@H]12,2200,11000,5.62,13000,1400,6900,3200,2300,35200,GI50 [1]: 5900 nM
C[C@]12CC[C@@H]3c4cc(I)c(OS(N)(=O)=O)cc4CC[C@H]3[C@@H]1CCC2=O,–,–,–,–,–,–,–,–,1590,–
Cc1cc2c(cc1OS(N)(=O)=O)CC[C@@H]1[C@@H]2CC[C@]2(C)C(=O)CC[C@@H]12,–,–,–,–,–,–,–,–,260,–
COc1cc2c(cc1OS(=O)(=O)NC(C)=O)CC[C@@H]1[C@@H]2CC[C@]2(C)C(=O)CC[C@@H]12,–,–,–,–,–,–,–,–,168000,–
C[C@]12CC[C@@H]3c4cc(S(C)(=O)=O)c(O)cc4CC[C@H]3[C@@H]1CCC2=O,–,–,–,–,–,–,–,–,66000,–
CCSc1cc2c(cc1O)CC[C@@H]1[C@@H]2CC[C@]2(C)[C@@H](O)CC[C@@H]12,2000,18000,10,24000,16000,16000,8500,14000,23200,GI50 [1]: 11000 nM
CSc1cc2c(cc1OS(N)(=O)=O)CC[C@@H]1[C@@H]2CC[C@]2(C)[C@@H](O)CC[C@@H]12,–,–,–,–,–,–,–,–,430,–
CCSc1cc2c(cc1OS(N)(=O)=O)CC[C@@H]1[C@@H]2CC[C@]2(C)[C@@H](O)CC[C@@H]12,–,–,–,–,–,–,–,–,23400,–
COc1cc2c(cc1OS(N)(=O)=O)CC[C@@H]1[C@@H]2CC[C@]2(C)[C@@H](O)CC[C@@H]12,–,–,–,–,–,–,–,–,–,IC50 [11]: 33000 nM; IC50 [12]: 34 nM
CCSc1cc2c(cc1O)CC[C@@H]1[C@@H]2CC[C@]2(C)C(=O)CC[C@@H]12,–,–,–,–,–,–,–,–,31900,–
CCc1cc2c(cc1OS(N)(=O)=O)CC[C@@H]1[C@@H]2CC[C@]2(C)[C@@H](O)CC[C@@H]12,< 10,40,0.016,< 10,< 10,< 10,< 10,< 10,70,GI50 [1]: < 10 nM; IC50 [12]: 1000 nM
CSc1cc2c(cc1OS(N)(=O)=O)CC[C@@H]1[C@@H]2CC[C@]2(C)C(=O)CC[C@@H]12,< 10,760,0.229,22000,45,35000,88,12,400,GI50 [1]: 52 nM; IC50 [12]: 120 nM
CSc1cc2c(cc1O)CC[C@@H]1[C@@H]2CC[C@]2(C)C(=O)CC[C@@H]12,12000,19000,20.4,85000,14000,27000,20000,22000,33400,GI50 [1]: 12000 nM
COc1cc2c(cc1OS(N)(=O)=O)CC[C@@H]1[C@@H]2CC[C@]2(C)C(=O)CC[C@@H]12,< 10,600,0.095,320,120,160,65,< 10,300,GI50 [1]: 17 nM; IC50 [12]: 42 nM
COc1cc2c(cc1OS(=O)(=O)N(C)C)CC[C@@H]1[C@@H]2CC[C@]2(C)C(=O)CC[C@@H]12,–,–,–,–,–,–,–,–,> 10000,–
C[C@]12CC[C@@H]3c4ccc(OS(N)(=O)=O)cc4CC[C@H]3[C@@H]1CCC2=O [EMATE],–,–,–,–,–,–,–,–,–,IC50 [12]: 22 nM
C[C@]12CC[C@@H]3c4cc(I)c(O)cc4CC[C@H]3[C@@H]1CCC2=O,–,–,–,–,–,–,–,–,38000,–
CCc1cc2c(cc1OS(N)(=O)=O)CC[C@@H]1[C@@H]2CC[C@]2(C)C(=O)CC[C@@H]12,< 10,< 10,0.014,< 10,< 10,< 10,< 10,< 10,340,GI50 [1]: < 10 nM; IC50 [12]: 1800 nM
CCOc1cc2c(cc1OS(N)(=O)=O)CC[C@@H]1[C@@H]2CC[C@]2(C)[C@@H](O)CC[C@@H]12,–,–,–,–,–,–,–,–,610,–
CCc1cc2c(cc1O)CC[C@@H]1[C@@H]2CC[C@]2(C)C(=O)CC[C@@H]12,–,–,–,–,–,–,–,–,57600,–
COc1cc2c(cc1O)CC[C@@H]1[C@@H]2CC[C@]2(C)[C@@H](O)CC[C@@H]12 [2-METHOXYESTRADIOL],80,950,1.3,1800,320,700,470,210,–,GI50 [1]: 360 nM
COc1cc2c(cc1O)CC[C@@H]1[C@@H]2CC[C@]2(C)C(=O)CC[C@@H]12,–,–,–,–,–,–,–,–,21300,–
C[C@]12CC[C@@H]3c4cc(Br)c(O)cc4CC[C@H]3[C@@H]1CCC2=O,–,–,–,–,–,–,–,–,33000,–
C[S+]([O-])c1cc2c(cc1O)CC[C@@H]1[C@@H]2CC[C@]2(C)C(=O)CC[C@@H]12 (some centres undefined),–,–,–,–,–,–,–,–,> 10000,–
CSc1cc2c(cc1O)CC[C@@H]1[C@@H]2CC[C@]2(C)[C@@H](O)CC[C@@H]12,–,–,–,–,–,–,–,–,3960,–
CCOc1cc2c(cc1OS(N)(=O)=O)CC[C@@H]1[C@@H]2CC[C@]2(C)C(=O)CC[C@@H]12,–,–,–,–,–,–,–,–,4840,IC50 [12]: 890 nM
CCc1cc2c(cc1O)CC[C@@H]1[C@@H]2CC[C@]2(C)[C@@H](O)CC[C@@H]12,1700,7300,6.5,11000,3300,6100,3500,2900,10500,–
C[C@]12CC[C@@H]3c4cc(Br)c(OS(N)(=O)=O)cc4CC[C@H]3[C@@H]1CCC2=O,–,–,–,–,–,–,–,–,6950,–
CCOc1cc2c(cc1O)CC[C@@H]1[C@@H]2CC[C@]2(C)C(=O)CC[C@@H]12,–,–,–,–,–,–,–,–,9040,–
